These results are taken from ChEMBL document CHEMBL4619783, “Identification and Optimization of a Series of 8-Hydroxy Naphthyridines with Potent In Vitro Antileishmanial Activity: Initial SAR and Assessment of In Vivo Activity” (J Med Chem, 2020).

What is called EC50 is the concentration needed to bring the measured effect to its halfway point. In general, logD refers to the decadic logarithm of the distribution of all forms, ionised or not, between an organic phase and buffer at a given pH. What is called chromatographic logD is a lipophilicity value derived from retention on a column.

Series [1] relates to Leishmania donovani. Nature of the series: Antileishmanial activity against Leishmania donovani amastigotes infected in human THP1 cells incubated for 96 hrs. Type of series: functional, organism-based. The settings on record: THP-1, 96 h. The method, boiled down:
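THP-1 cells were infected with L. donovani amastigotes and exposed to compound for 96 h rather than the earlier 72 h. Values are from at least three or four independent replicates.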

Series [2] in a line: Toxicity in human THP1 cells assessed as reduction in cell viability. Type of series: cell-based. The settings on record: THP-1 cells.
A short description of series [3]: Intrinsic clearance in mouse liver microsomes. The format is ADME, Microsome.
Series [4] is described as follows: Kinetic aqueous solubility of the compound. Type of series: physicochemical. As to conditions: buffer; for solubility kinetic: read-out: Kinetic_solubility.
Series [5] in a line: Distribution coefficient, logD of the compound at pH 7.4 by chromatography. As to conditions: octanol/water. The format is physicochemical.
The test system of series [6] is Leishmania donovani. Nature of the series: Antileishmanial activity against Leishmania donovani infected in mouse assessed as reduction in parasite levels at 30 mg/kg, po qd. Details: scale not given: the % may be the effect or the level left.
Series [7] can be described thus: Selectivity index, ratio of EC50 for toxicity in human THP1 cells assessed as reduction in cell viability to EC50 for antileishmanial activity against Leishmania donovani amastigotes infected in human THP1 cells incubated for 96 hrs. Type of series: cell-based. The settings on record: THP-1 cells, read-out: Ratio EC50.
Series [8] in a line: Drug metabolism in Balb/C mouse assessed as glucuronide adduct formation at 50 mg/kg, ip BID by UPLC Q-TOF analysis. The settings on record: in vivo. Type of series: ADME, organism-based. In a few lines:
(§1)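 Balb/C mice received 50 mg/kg ip. Blood/water (1:2) was sampled at set time points, mixed with acetonitrile and centrifuged 5 min at 7000 rpm. Metabolites and parent compound were then analysed. Data are from two runs.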

Series [9] is described as follows: Drug metabolism in Balb/C mouse assessed as hydroxylation formation at 50 mg/kg, ip BID by UPLC Q-TOF analysis. Type of series: ADME, organism-based. The settings on record: in vivo. In a few lines: as §1
Series [10] is described as follows: Stability in Balb/C mouse assessed as parent compound level at 50 mg/kg, ip BID after 8 hrs by UPLC Q-TOF analysis. Type of series: ADME, organism-based. As to conditions: in vivo. The method, boiled down: as §1

Converted amounts (≈) assume the structure as drawn. A value given as a limit tells only on which side of the number the result lay.

Consider `Cc1n[nH]c(-c2ncc3cccnc3c2O)n1`, for which the 50% effective concentration (EC50) in series [1] and in [2] was > 50.1 µM in each case. The same molecule had a CLH in [3] of 3.3 mL/min/g. Moreover, the Kinetic_solubility in series [4] was > 250 µM. The pH-dependent lipophilicity (logD) in [5] came to 0.73.

With `O=C(NCc1ccc(Cl)cc1)c1ncc2ccccc2c1O`, the EC50 in [1] and in series [2] was > 50.1 µM throughout. The molecule further showed a CLH in [3] of 28 mL/min/g. The molecule further showed a Kinetic_solubility in series [4] of 39 µM. Moreover, the log distribution coefficient (logD) in [5] is 7.6.

Take `COc1ccc(CNC(=O)c2nn(C)c3cccnc3c2=O)cc1`: the concentration giving a half-maximal response (EC50) in [1] and in series [2] was > 50.1 µM each time. In [3], this molecule showed a CLH of 0.7 mL/min/g. Moreover, in series [4], the Kinetic_solubility was > 250 µM. In addition, the logD in series [5] was 1.9.

As for `O=C(NCc1ccc(Cl)cc1)c1ccc2cccnc2c1O`, the EC50 in [1] was 15.8 µM; in series [2] it was 6.31 µM. This molecule yielded a CLH in series [3] of 19 mL/min/g. This molecule yielded a Kinetic_solubility in series [4] of 219 µM. The same molecule registered a log distribution coefficient (logD) in series [5] of 4.8.

As to `O=C(NCc1ccc(Cl)cc1)c1ncc2cccnc2c1O`, the EC50 in series [2] is > 50.1 µM. Besides, the CLH in series [3] worked out at 10 mL/min/g. For the same molecule, in [4], the Kinetic_solubility is > 250 µM.

Turning to `Cc1n[nH]c(-c2nc(N3CCCCS3(=O)=O)c3cccnc3c2O)n1`, the half-maximal effective concentration (EC50) in [1] and in [2] was > 50.1 µM in each case. In addition, the CLH in series [3] turned out to be 0.6 mL/min/g. Further, the solubility kinetic in series [4] worked out at 250 µM (≈ 90.1 µg/mL). The molecule also came in with a chromatographic logD in series [5] of 1.5.

For the molecule `CCCCCCCCCCCCCCCCOP(=O)([O-])OCC[N+](C)(C)C` [MILTEFOSINE], the results for the EC50 in [1] and in series [2] were 3.98 µM and > 50.1 µM, respectively. In addition, the Activity in series [6] is listed as >99%.

Turning to `Oc1c(-c2nc(CN3CCOCC3)n[nH]2)ncc2cccnc12`, the EC50 in series [2] is > 50.1 µM. Also, the CLH in series [3] was found to be 0.8 mL/min/g. The molecule also showed a Kinetic_solubility in series [4] of 219 µM. For the same molecule, the logD in [5] stood at 0.5.

Take `C[C@@H]1[C@H](O)[C@@H](C)/C=C/C=C/C=C/C=C/C=C/C=C/C=C/[C@H](O[C@@H]2O[C@H](C)[C@@H](O)[C@H](N)[C@@H]2O)C[C@@H]2O[C@](O)(C[C@@H](O)C[C@@H](O)[C@H](O)CC[C@@H](O)C[C@@H](O)CC(=O)O[C@H]1C)C[C@H](O)[C@H]2C(=O)O` [AMPHOTERICIN B]: the half-maximal effective concentration (EC50) is 0.2 µM in series [1] and > 1 µM in series [2].

On to `Cc1n[nH]c(-c2cc3ncccc3c(-c3ccccc3)n2)n1`, for which the EC50 in series [1] and in [2] was > 50.1 µM in each case. In addition, the Kinetic_solubility in [4] is > 250 µM.

For the molecule `O=C(NCc1ccc(Cl)cc1)c1nc(N2CCOCC2)c2cccnc2c1O`, the concentration giving a half-maximal response (EC50) in series [1] and in [2] was > 50.1 µM throughout. Also, the CLH in series [3] was found to be 24 mL/min/g. In [4], the solubility kinetic is 219 µM (≈ 87.3 µg/mL).

With `Oc1c(-c2nc(C(O)c3ccccc3)n[nH]2)ncc2cccnc12` (configuration not stated), the half-maximal effective concentration (EC50) was 5.01 µM in [1] and > 50.1 µM in series [2]. The CLH in series [3] came out at 1.9 mL/min/g. Moreover, the Kinetic_solubility in series [4] is > 250 µM.

For `COc1ccccc1-c1nc(C(=O)NCC2CC2)c(O)c2ncccc12`, the EC50 was 2 µM in [1] and > 50.1 µM in series [2]. This molecule showed a CLH in series [3] of 8 mL/min/g. Further, in series [4], the solubility kinetic is > 250 µM.

On to `Cc1n[nH]c(-c2nc(N(C)C)c3cccnc3c2O)n1`, for which the concentration for a half-maximal effect (EC50) in series [1] is 15.8 µM; in [2], > 50.1 µM. Besides, in [3], the CLH worked out at 14 mL/min/g. The solubility kinetic in [4] is > 250 µM. Also, the chromatographic logD in [5] is -0.6.

As for `Cc1n[nH]c(-c2nc(-c3ccccc3C(F)(F)F)c3cccnc3c2O)n1`, the values for the EC50 in series [1] and in series [2] were 0.1 µM and > 50.1 µM, respectively. In [3], this molecule displayed a CLH of 1.4 mL/min/g. In addition, in [4], the solubility kinetic is > 250 µM. This molecule also had a chromatographic logD in series [5] of 4.3.

`COc1ccc(CNC(=O)c2ncc3cccnc3c2O)cc1`: the EC50 in [1] was 0.501 µM; in series [2], > 50.1 µM. The CLH in series [3] amounted to 2.6 mL/min/g. In addition, in series [4], the Kinetic_solubility was > 250 µM. In addition, the logD in series [5] is 4.2.

As for `Oc1c(-c2nnc(Cc3ccc(F)cc3)[nH]2)ncc2cccnc12`, the figures for the concentration giving a half-maximal response (EC50) in series [1] and in [2] were 2.51 µM and 39.8 µM, respectively.

`Cc1nnc(C(=O)NC(C)(C)c2nc(C(=O)NCc3ccc(F)cc3)c(O)c(=O)n2C)o1` [RALTEGRAVIR]: the EC50 in series [1] and in series [2] was > 50.1 µM in each case. In addition, the Kinetic_solubility in [4] was > 250 µM.

Consider `COc1ccccc1-c1nc(-c2nc(C)n[nH]2)c(OC)c2ncccc12`, for which the 50% effective concentration (EC50) is 2.51 µM in series [1] and > 50.1 µM in series [2]. Besides, the CLH in [3] was 2 mL/min/g. Also, in series [4], the Kinetic_solubility was > 250 µM. Moreover, the log distribution coefficient (logD) in [5] turned out to be 5.7.

For the molecule `C[C@@H](NC(=O)c1cn(C)c2cccnc2c1=O)c1ccc(F)cc1`, the concentration for a half-maximal effect (EC50) in series [1] and in [2] was > 50.1 µM throughout. The molecule further registered a CLH in series [3] of 0.7 mL/min/g. Also, in [4], the solubility kinetic was > 250 µM.

For `Oc1c(-c2nnc(Cc3ccc(Cl)cc3)[nH]2)ncc2cccnc12`, in [2], the 50% effective concentration (EC50) was 31.6 µM. This molecule registered a CLH in series [3] of 18 mL/min/g. The molecule also showed a Kinetic_solubility in series [4] of 219 µM. The pH-dependent lipophilicity (logD) in [5] was found to be 4.1. Moreover, the selectivity ratio at 96 h in series [7] was found to be 100.

Take `COc1ccccc1-c1nc(C(=O)N[C@H](C)c2ccc(F)cc2)c(O)c(=O)n1C`: the EC50 in series [1] and in [2] was > 50.1 µM throughout. Also, the CLH in series [3] is < 0.5 mL/min/g. In series [4], the Kinetic_solubility stood at 173 µM. The same molecule gave a logD in series [5] of 5.5.

For `CNC(=O)c1nc(-c2ccccc2OC)c2cccnc2c1O`, the EC50 in series [1] was 10 µM; in series [2], 39.8 µM. For the same molecule, the CLH in series [3] was 0.9 mL/min/g. In addition, the Kinetic_solubility in series [4] amounted to 219 µM. Moreover, the logD in [5] stood at 4.2. Further, the Drug metabolism result in [8] is listed as “Metabolite_Notdetected”; in [9], “Metabolite_Detected”. Further, the Stability result in [10] is recorded as “Stable”.

`O=C(NCC1CC1)c1ncc2cccnc2c1O`: the values for the EC50 in series [1] and in series [2] were 1.26 µM and > 50.1 µM, respectively. The molecule further returned a CLH in series [3] of 13 mL/min/g. Also, the chromatographic logD in series [5] stood at 3.3.

Consider `COc1ccccc1-c1nc(-c2nnc(C)o2)c(O)c2ncccc12`, for which the concentration giving a half-maximal response (EC50) in [1] and in series [2] was > 50.1 µM each time. For the same molecule, the CLH in series [3] is < 0.5 mL/min/g. Besides, in series [4], the Kinetic_solubility was > 250 µM. In [5], this molecule gave a logD of 3.8.

As to `O=C1CCCN1Cc1n[nH]c(-c2ncc3cccnc3c2O)n1`, the concentration for a half-maximal effect (EC50) in [1] and in [2] was > 50.1 µM in each case. Moreover, the CLH in [3] was < 0.5 mL/min/g. In series [4], the Kinetic_solubility is > 250 µM.
